Source: PubChem BioAssay (several laboratories)
FLuc stim CS – firefly luciferase counter-screen for stimulation assays; activation factor at 10 µM; P08659; 200,000 tested, under 10 active; ATPlite luciferase biochemical, luminescence, 10 min; 0 = ATP-free wells, 1 = DMSO control; AID 1027;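 active = luciferase activation factor, scaled between plate controls, of at least 2 with compound at 10 µM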
Target sequence (P08659 whole entry, looked up): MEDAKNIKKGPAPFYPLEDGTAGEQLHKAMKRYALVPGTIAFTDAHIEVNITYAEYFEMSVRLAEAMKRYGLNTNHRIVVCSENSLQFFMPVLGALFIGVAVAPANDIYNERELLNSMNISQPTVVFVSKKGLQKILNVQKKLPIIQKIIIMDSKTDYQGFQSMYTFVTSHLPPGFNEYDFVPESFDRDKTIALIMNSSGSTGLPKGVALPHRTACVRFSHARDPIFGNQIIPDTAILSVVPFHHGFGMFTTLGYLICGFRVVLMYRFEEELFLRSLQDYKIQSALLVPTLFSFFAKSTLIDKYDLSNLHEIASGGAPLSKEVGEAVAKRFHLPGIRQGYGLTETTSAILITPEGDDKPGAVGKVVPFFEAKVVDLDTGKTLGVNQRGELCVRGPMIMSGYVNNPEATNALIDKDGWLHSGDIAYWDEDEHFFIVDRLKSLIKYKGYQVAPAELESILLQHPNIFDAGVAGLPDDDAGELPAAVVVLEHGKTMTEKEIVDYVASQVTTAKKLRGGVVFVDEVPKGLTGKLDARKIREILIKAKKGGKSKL
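System: cell-free luciferase reagent; medium: PBS as buffer for the ATP substrate; doses: test compounds dosed from 2 mM stocks in 100% DMSO; incubation: 10 min, room temperature; measured by: luminescence from luciferase reaction; read-out: luciferase activation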
APP 5UTR inh – APP translation inhibition; SH-SY5Y APP 5'UTR-luciferase reporter, luminescence; inhibition, % at 2 µM; 0.82% of 190,000 active; AID 1285;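 active = inhibition above a set limit, derived from the sample mean plus 3 SD, cut at about 45% in these data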
FLuc inh counter – Photinus pyralis luciferase inhibition counter-screen; P08659; ATPLite firefly luciferase biochemical luminescence, 10 min; inhibition, % at 10 µM; 1.5% of 200,000 active;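 active = inhibition above about 50% when tested at 10 µM, limit read from the data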
APP 5'UTR act – activates APP 5'UTR luciferase reporter | SH-SY5Y APP 5'UTR luciferase reporter, luminescence; zero percent = DMSO vehicle wells | activation, % at 2 µM | 1% of 190,000 active;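 active = activation above a set limit, based on mean plus 3 SD of controls, cut at about 140% in these data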
NF-kB expr up – NF-kB expression increase, human neuronal cells; fold change at 12.5 µM; AID 1239; NF-kB reporter expression; active compounds read high; 1.6% of 190,000 active; in the data active = fold change above about 3.3
STAT1 act – increases IFN-gamma driven STAT1 reporter signal | NIH 3T3 STAT1-luciferase reporter, luminescence; 100% = IFN-gamma alone, no compound | activation (% of control), % at 5.5 µM | 2.6% of 200,000 active | AID 932;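 active = activation above the screen-wide mean activation plus 3 SD, cut at about 130% in these data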;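 also: raw ratio to IFN-gamma control signal so 100% means no change and 0% no light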
* hit, by the source's call. The list is not random: actives were taken first. Their share in the collection is about 4.8%.

c1cncc(-c2nnc(-c3cccs3)o2)c1 was read as FLuc stim CS 1, APP 5UTR inh 2, FLuc inh counter -2, APP 5'UTR act -2, NF-kB expr up 1.2 and STAT1 act 123.
For CCOc1ccc(C(=O)Nc2cc(NC(=O)c3ccc(OCC)c(Cl)c3)cc(C(=O)O)c2)cc1Cl the results were FLuc stim CS 1, APP 5UTR inh -13, FLuc inh counter -2, APP 5'UTR act 13, NF-kB expr up 3.7* and STAT1 act 101.
`Cc1c(C(=O)Nc2ccccc2)csc1-c1ccccc1` gave FLuc stim CS 0.2, APP 5UTR inh -189, FLuc inh counter 82*, APP 5'UTR act 189*, NF-kB expr up 5.2* and STAT1 act 137*.
`COc1ccc(-c2nnc(SCC(=O)Nc3cccc(Cl)c3)o2)cc1` gave FLuc stim CS 1.1, APP 5UTR inh -214, FLuc inh counter -9, APP 5'UTR act 214*, NF-kB expr up 1.2 and STAT1 act 106.
Screening NNc1nc2c(-c3ccc(Cl)cc3)nnn2c2ccccc12 returned FLuc stim CS 0.9, APP 5UTR inh -106, FLuc inh counter 12, APP 5'UTR act 106, NF-kB expr up 1.1 and STAT1 act 135*.
CCCCc1ccc(N=N/C(C(=O)Nc2cc(OC)c(NC(C)=O)cc2OC)=C(/C)O)cc1 was read as FLuc stim CS 1, APP 5UTR inh -14, FLuc inh counter -4, APP 5'UTR act 14, NF-kB expr up 1 and STAT1 act 100.
Screening N=C1C(c2ccccc2)=C(O)CN1c1cccc(S(=O)(=O)Nc2cccc(C(F)(F)F)c2)c1 returned FLuc stim CS 1, APP 5UTR inh 6, FLuc inh counter -5, APP 5'UTR act -6, NF-kB expr up 0.79 and STAT1 act 108.
O=C(Nc1nnc(C2CC2)s1)c1cc2c(s1)CCCCCC2 was read as FLuc stim CS 1, APP 5UTR inh 12, FLuc inh counter -4, APP 5'UTR act -12, NF-kB expr up 1.2 and STAT1 act 107.
`Cc1ccsc1/C=N/Nc1nc2ccccc2s1` gave FLuc stim CS 0.4, APP 5UTR inh -232, FLuc inh counter 64*, APP 5'UTR act 232*, NF-kB expr up 11* and STAT1 act 181*.
Screening CC(=O)N1CCN(c2ccc(NC(=O)c3ccc(Br)o3)cc2Cl)CC1 returned FLuc stim CS 1, APP 5UTR inh -12, FLuc inh counter -1, APP 5'UTR act 12, NF-kB expr up 0.87 and STAT1 act 112.
Screening O=C(Nc1ccccn1)c1cc2ccccc2o1 returned FLuc stim CS 0.1, APP 5UTR inh -86, FLuc inh counter 95*, APP 5'UTR act 86, NF-kB expr up 3.2 and STAT1 act 59.
COc1cccc(-c2nc(-c3ccccn3)no2)c1 was read as FLuc stim CS 0.1, APP 5UTR inh -35, FLuc inh counter 93*, APP 5'UTR act 35, NF-kB expr up 0.93 and STAT1 act 46.
Screening C=CCN=C1NN=C(c2cc(C)n(CCOC)c2C)CS1 returned FLuc stim CS 0.1, APP 5UTR inh -2, FLuc inh counter 89*, APP 5'UTR act 2, NF-kB expr up 0.2 and STAT1 act 78.
For O=C(Nc1ccc2nn(-c3ccccc3)nc2c1)c1cccs1 the results were FLuc stim CS 1, APP 5UTR inh -74, FLuc inh counter 5, APP 5'UTR act 74, NF-kB expr up 1.5 and STAT1 act 136*.
Cn1cccc1C(=O)OCC(=O)Nc1ccc2c(c1)OCO2 was read as FLuc stim CS 0.9, APP 5UTR inh -83, FLuc inh counter 13, APP 5'UTR act 83, NF-kB expr up 2.2 and STAT1 act 124.
`CCC(C)[C@H](NC(=O)N1CCN(C)CC1)C(=O)OC` (some centres not stated) gave FLuc stim CS 1, APP 5UTR inh 8, FLuc inh counter -4, APP 5'UTR act -8, NF-kB expr up 1.1 and STAT1 act 99.
Screening COc1ccccc1C(=O)Nc1ccc2c(c1)OCCO2 returned FLuc stim CS 0.5, APP 5UTR inh -137, FLuc inh counter 50, APP 5'UTR act 137*, NF-kB expr up 3.5* and STAT1 act 140*.
`CCn1c(SCC(=O)Nc2ccc(-c3nc4ccc(C)cc4s3)cc2)nnc1-c1ccccc1` gave FLuc stim CS 1, APP 5UTR inh -110, FLuc inh counter 4, APP 5'UTR act 110, NF-kB expr up 1.6 and STAT1 act 132*.
`CC(C)c1ccc2nc(N)sc2c1` gave FLuc stim CS 0.3, APP 5UTR inh -122, FLuc inh counter 67*, APP 5'UTR act 122, NF-kB expr up 3.1 and STAT1 act 113.
Screening CCOc1cc(CNc2ccc3c(c2)OCCO3)cc(Br)c1OCC returned FLuc stim CS 1.1, APP 5UTR inh 95*, FLuc inh counter -7, APP 5'UTR act -95, NF-kB expr up 1.6 and STAT1 act 103.
Screening CC1CC(C)CN(c2ncnc3c2cnn3Cc2ccc(Cl)cc2)C1 (configuration not stated) returned FLuc stim CS 1.1, APP 5UTR inh 6, FLuc inh counter -9, APP 5'UTR act -6, NF-kB expr up 0.86 and STAT1 act 97.
`CCOC(CCn1c(SCC(=O)Nc2cc(C)on2)nc2ccccc2c1=O)OCC` gave FLuc stim CS 1.1, APP 5UTR inh 6, FLuc inh counter -11, APP 5'UTR act -6, NF-kB expr up 1 and STAT1 act 96.
`CCOC(=O)c1cc2cc(OC)ccc2nc1C` gave FLuc stim CS 1, APP 5UTR inh -7, FLuc inh counter -1, APP 5'UTR act 7, NF-kB expr up 1.2 and STAT1 act 103.
`Cc1ccc(S(=O)(=O)NC(=O)NCCc2ccccc2)cc1` gave FLuc stim CS 1.1, APP 5UTR inh 2, FLuc inh counter -10, APP 5'UTR act -2 and STAT1 act 99.
`Cc1c(C(=O)Nc2ccncc2)oc2ccccc12` gave FLuc stim CS 0.9, APP 5UTR inh -27, FLuc inh counter 7, APP 5'UTR act 27, NF-kB expr up 1 and STAT1 act 109.
For CC(=O)NC(c1ccc(C)cc1)c1cc([N+](=O)[O-])c2cccnc2c1O (configuration not stated) the results were FLuc stim CS 1.1, APP 5UTR inh 6, FLuc inh counter -8, APP 5'UTR act -6, NF-kB expr up 0.85 and STAT1 act 105.
For O=C1C(Cl)=C(Nc2ccccc2O)C(=O)N1c1ccccc1 the results were FLuc stim CS 0.9, APP 5UTR inh -46, FLuc inh counter 6, APP 5'UTR act 46, NF-kB expr up 4.3* and STAT1 act 82.
O=C(CSc1cccc[n+]1[O-])c1cc2ccccc2o1 was read as FLuc stim CS 1, APP 5UTR inh -31, FLuc inh counter -1, APP 5'UTR act 31, NF-kB expr up 4.2* and STAT1 act 112.
For N/C(=N\OC(=O)c1ccc(Br)o1)c1cccnc1 the results were FLuc stim CS 0.6, APP 5UTR inh -36, FLuc inh counter 39, APP 5'UTR act 36, NF-kB expr up 1.7 and STAT1 act 131*.
